Source: ChEMBL document CHEMBL4382285, “Discovery of Novel Retigabine Derivatives as Potent KCNQ4 and KCNQ5 Channel Agonists with Improved Specificity” (ACS Med Chem Lett, 2019)
Calls of active or inactive are those of the source. The calls are words filed in the database; no cut-off is given here.

Experiments:
Format in all cases: cell-based
[1] = biological target: T1, Potassium voltage-gated channel subfamily KQT member 1 (Homo sapiens, UniProt P51787); assay: Activity at human KCNQ1 expressed in CHOK1 cells assessed as ratio of amplitude of outward current in presence of test compound to amplitude of outward current in absence of test compound at 10 uM at +60 mV by whole cell patch clamp assay
T1 sequence (P51787 whole entry): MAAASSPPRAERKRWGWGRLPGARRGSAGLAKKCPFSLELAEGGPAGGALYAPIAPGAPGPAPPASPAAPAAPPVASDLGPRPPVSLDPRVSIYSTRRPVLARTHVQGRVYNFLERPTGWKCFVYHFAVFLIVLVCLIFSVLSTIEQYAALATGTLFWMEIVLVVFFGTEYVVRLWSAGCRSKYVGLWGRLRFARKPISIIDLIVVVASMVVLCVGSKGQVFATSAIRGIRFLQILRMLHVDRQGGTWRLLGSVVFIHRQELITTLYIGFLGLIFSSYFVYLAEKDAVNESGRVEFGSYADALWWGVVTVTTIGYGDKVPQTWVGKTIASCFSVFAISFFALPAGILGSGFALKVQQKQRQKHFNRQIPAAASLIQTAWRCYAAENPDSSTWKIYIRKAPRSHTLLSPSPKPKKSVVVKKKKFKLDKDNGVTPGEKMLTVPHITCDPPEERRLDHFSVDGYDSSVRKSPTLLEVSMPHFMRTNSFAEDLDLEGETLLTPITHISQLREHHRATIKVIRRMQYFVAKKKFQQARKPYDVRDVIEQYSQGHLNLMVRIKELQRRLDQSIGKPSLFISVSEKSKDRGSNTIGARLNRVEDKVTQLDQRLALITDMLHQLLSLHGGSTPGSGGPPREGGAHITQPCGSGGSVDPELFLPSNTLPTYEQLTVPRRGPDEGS
Summary of the method: (§1)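 CHO-K1 cells individually transfected with a single KCNQ subtype; whole-cell voltage clamp. Held at −80 mV, stepped from −90 to +60 mV in 10 mV increments (1500 ms), then to −120 mV for 500 ms. Outward current at −10 or +60 mV measured before (I0) and after (I) 10 μM compound; I/I0 >1 counts as activation. More than four cells per compound.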

[2] = biological target: T1, Potassium voltage-gated channel subfamily KQT member 1; assay: Activity at human KCNQ1 expressed in CHOK1 cells assessed as ratio of amplitude of outward current in presence of test compound to amplitude of outward current in absence of test compound at 10 uM at -10 mV by whole cell patch clamp assay; summary of the method: as §1
[3] = biological target: Potassium voltage-gated channel subfamily KQT member 2 (Rattus norvegicus) (UniProt O88943); assay: Activity at rat KCNQ2 expressed in CHOK1 cells assessed as ratio of amplitude of outward current in presence of test compound to amplitude of outward current in absence of test compound at 10 uM at -10 mV by whole cell patch clamp assay
Summary of the method: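 CHO-K1 cells expressing the channel, whole-cell voltage clamp, compound at 10 μM. Read-out is the outward current ratio I/I0 with and without compound, taken at −10 mV. I/I0 > 1 counts as activation and < 1 as inhibition. More than four cells per compound.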

[4] = biological target: Potassium voltage-gated channel subfamily KQT member 2 (Rattus norvegicus, UniProt O88943); assay: Activation of rat homomeric KCNQ2 expressed in CHOK1 cells increase in current amplitude at 30 uM at -10 mV by whole cell patch clamp assay relative to control
Summary of the method: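 CHO-K1 cells expressing homomeric KCNQ2, recorded by whole-cell voltage clamp. Holding potential −80 mV with step depolarizations; current amplitude at −10 mV compared before and after compound across 1–30 μM, reported as percent change in current.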

[5] = biological target: T2, Potassium voltage-gated channel subfamily KQT member 4 (Homo sapiens) (UniProt P56696); assay: Effect on voltage-dependent activation of human KCNQ4 expressed in CHOK1 cells assessed as negative shift in current activation curve at 10 uM by whole cell patch clamp assay
T2 sequence (whole entry): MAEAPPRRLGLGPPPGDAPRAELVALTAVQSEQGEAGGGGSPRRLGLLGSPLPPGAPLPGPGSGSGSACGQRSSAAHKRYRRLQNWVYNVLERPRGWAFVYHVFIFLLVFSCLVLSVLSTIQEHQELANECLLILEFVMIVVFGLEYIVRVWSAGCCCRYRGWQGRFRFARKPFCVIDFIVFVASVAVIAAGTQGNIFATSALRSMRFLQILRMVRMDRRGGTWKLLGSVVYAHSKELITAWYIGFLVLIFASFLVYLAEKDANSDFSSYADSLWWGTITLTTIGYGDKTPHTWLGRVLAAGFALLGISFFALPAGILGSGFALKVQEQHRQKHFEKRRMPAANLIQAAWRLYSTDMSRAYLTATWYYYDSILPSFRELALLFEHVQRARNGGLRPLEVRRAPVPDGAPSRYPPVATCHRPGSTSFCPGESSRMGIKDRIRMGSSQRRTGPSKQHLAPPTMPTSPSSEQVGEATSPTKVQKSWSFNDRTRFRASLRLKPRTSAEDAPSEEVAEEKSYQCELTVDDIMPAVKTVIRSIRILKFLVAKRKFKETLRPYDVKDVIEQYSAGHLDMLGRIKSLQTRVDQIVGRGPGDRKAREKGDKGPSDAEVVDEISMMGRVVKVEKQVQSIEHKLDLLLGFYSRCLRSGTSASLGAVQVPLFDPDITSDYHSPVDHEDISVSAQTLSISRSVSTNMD

Sequence of Potassium voltage-gated channel subfamily KQT member 2 (Rattus norvegicus) (O88943 whole entry): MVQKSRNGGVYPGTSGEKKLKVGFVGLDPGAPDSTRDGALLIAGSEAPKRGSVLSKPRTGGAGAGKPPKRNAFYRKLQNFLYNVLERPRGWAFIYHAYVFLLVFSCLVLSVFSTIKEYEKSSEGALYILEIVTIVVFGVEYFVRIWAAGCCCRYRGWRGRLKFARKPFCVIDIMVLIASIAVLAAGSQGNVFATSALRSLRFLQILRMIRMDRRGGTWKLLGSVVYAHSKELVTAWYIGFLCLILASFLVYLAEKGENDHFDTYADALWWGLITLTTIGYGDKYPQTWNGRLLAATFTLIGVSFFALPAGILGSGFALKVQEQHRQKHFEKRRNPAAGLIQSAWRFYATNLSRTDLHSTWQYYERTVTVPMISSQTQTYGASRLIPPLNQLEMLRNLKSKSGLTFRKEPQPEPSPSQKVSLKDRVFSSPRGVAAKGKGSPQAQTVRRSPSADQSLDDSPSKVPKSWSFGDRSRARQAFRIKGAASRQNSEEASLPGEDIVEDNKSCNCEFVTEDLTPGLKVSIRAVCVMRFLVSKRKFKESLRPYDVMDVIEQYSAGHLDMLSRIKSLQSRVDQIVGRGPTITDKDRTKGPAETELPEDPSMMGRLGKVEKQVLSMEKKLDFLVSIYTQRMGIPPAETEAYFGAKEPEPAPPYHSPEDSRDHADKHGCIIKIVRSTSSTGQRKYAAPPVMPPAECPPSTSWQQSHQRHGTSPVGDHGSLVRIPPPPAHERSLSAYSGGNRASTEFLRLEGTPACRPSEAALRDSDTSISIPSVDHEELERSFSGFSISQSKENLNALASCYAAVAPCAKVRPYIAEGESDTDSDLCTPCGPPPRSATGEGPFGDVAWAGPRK
Sequence of Potassium voltage-gated channel subfamily KQT member 2 (O88943 whole entry): as above

C#CCN(Cc1ccc(F)cc1)c1ccc(NC(=O)OCC)c(NC(=O)OCC)c1
Ratio [1]: 1 | Ratio [2]: 1 | Ratio [3]: 0.94 | Activity [4]: 2% | Activity [5]: inactive
